Converted amounts (≈) assume the structure as drawn. The source made the active and inactive calls. No cut-off for these calls is given here.
Experiments:
Bacillus subtilis = experiment: Antibacterial activity against Bacillus subtilis ATCC 6633 by broth microdilution method; assay type: functional
Procedure, shortened: (§1)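 MIC and MBC by broth microdilution following NCCLS recommendations; values given in µg/mL.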

Staphylococcus aureus [1] = experiment: Antibacterial activity against methicillin-resistant Staphylococcus aureus CMAH 0504 by broth microdilution method; assay type: functional; procedure, shortened: as §1
Staphylococcus aureus [2] = experiment: Antibacterial activity against methicillin-resistant Staphylococcus aureus CMAH 0430 by broth microdilution method; assay type: functional; procedure, shortened: as §1
[3] = Toxicity in human erythrocytes assessed as hemolytic activity at 500 ug/ml after 1 hr; assay type: cell-based, Erythrocyte; conditions: read-out: Activity
Procedure, shortened: (§2)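 Human heparinised erythrocytes, PBS-washed, were used at about 1.0 × 10^9 cells/mL and mixed 1:1 with compound (1-2000 µg/mL) for 1 h at 37 °C. After centrifugation, supernatant OD540 was read. PBS set 0% lysis and 0.1% Triton X-100 set 100% lysis. Triplicates, confirmed in three independent experiments.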

[4] = Toxicity in human erythrocytes assessed as hemolytic activity at 1000 ug/ml after 1 hr; assay type: cell-based, Erythrocyte; conditions: read-out: Activity; procedure, shortened: as §2
[5] = Toxicity in human erythrocytes assessed as hemolytic activity at 250 ug/ml after 1 hr; assay type: cell-based, Erythrocyte; conditions: read-out: Activity; procedure, shortened: as §2
[6] = Toxicity in human erythrocytes assessed as hemolytic activity at 2000 ug/ml after 1 hr; assay type: cell-based, Erythrocyte; conditions: read-out: Activity; procedure, shortened: as §2
Staphylococcus aureus [7] = experiment: Antibacterial activity against methicillin-resistant Staphylococcus aureus CMAH 0515 by broth microdilution method; assay type: functional; procedure, shortened: as §1
Staphylococcus aureus [8] = experiment: Antibacterial activity against methicillin-susceptible Staphylococcus aureus ATCC 25923 by broth microdilution method; assay type: functional; procedure, shortened: as §1
Micrococcus luteus = experiment: Antibacterial activity against Micrococcus luteus CMCC(B)28001 by broth microdilution method; assay type: functional; procedure, shortened: as §1
Staphylococcus aureus [9] = experiment: Antibacterial activity against methicillin-resistant Staphylococcus aureus CMAH 0515 by disk diffusion method; assay type: functional
Staphylococcus aureus [10] = experiment: Antibacterial activity against methicillin-resistant Staphylococcus aureus CMAH 0504 at 30 ug/ml by disk diffusion method; assay type: functional; conditions: read-out: IZ
Staphylococcus aureus [11] = experiment: Antibacterial activity against methicillin-resistant Staphylococcus aureus CMAH 0430 by disk diffusion method; assay type: functional
Staphylococcus aureus [12] = experiment: Antibacterial activity against Staphylococcus aureus by disk diffusion method; assay type: functional
Escherichia coli = experiment: Antibacterial activity against Escherichia coli ATCC 25922 by broth microdilution method; assay type: functional; procedure, shortened: as §1
Staphylococcus aureus [13] = experiment: Antibacterial activity against methicillin-susceptible Staphylococcus aureus ATCC 25923 at 15 ug/ml after 40 mins; assay type: functional, organism-based
Procedure, shortened: (§3)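 Time-kill assay. Mid-log cultures were diluted in Mueller–Hinton broth to a final inoculum of 3-5 × 10^5 cells/mL and incubated at 30 °C with 5, 10, 15 µg/mL (S. aureus ATCC 25923) or 2.5, 5, 10 µg/mL (MRSA CMAH 0504), alongside a drug-free growth control. Samples were washed, plated on MH agar and incubated 24 h at 30 °C for colony counts. Three independent experiments, each in triplicate.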

Staphylococcus aureus [14] = experiment: Antibacterial activity against methicillin-resistant Staphylococcus aureus CMAH 0504 at 10 ug/ml after 20 to 30 mins; assay type: functional, organism-based; procedure, shortened: as §3
Pseudomonas aeruginosa = experiment: Antibacterial activity against Pseudomonas aeruginosa ATCC 27853 by broth microdilution method; assay type: functional; procedure, shortened: as §1

Compound	MBC (Bacillus subtilis) [µg/mL]	MIC (Bacillus subtilis) [µg/mL]	MBC (Staphylococcus aureus [1]) [µg/mL]	MIC (Staphylococcus aureus [1]) [µg/mL]	MBC (Staphylococcus aureus [2]) [µg/mL]	MIC (Staphylococcus aureus [2]) [µg/mL]	hemolysis at 1 h, 500 ug/ml [3] [%]	hemolysis at 1 h, 1000 ug/ml [4] [%]	hemolysis at 1 h, 250 ug/ml [5] [%]	hemolysis at 1 h, 2000 ug/ml [6] [%]	MBC (Staphylococcus aureus [7]) [µg/mL]	MIC (Staphylococcus aureus [7]) [µg/mL]	MBC (Staphylococcus aureus [8]) [µg/mL]	MIC (Staphylococcus aureus [8]) [µg/mL]	MBC (Micrococcus luteus) [µg/mL]	MIC (Micrococcus luteus) [µg/mL]	inhibition zone (IZ) (Staphylococcus aureus [9]) [mm]	zone of inhibition at 30 µg/mL (Staphylococcus aureus [10]) [mm]	inhibition zone (IZ) (Staphylococcus aureus [11]) [mm]	inhibition zone (IZ) (Staphylococcus aureus [12]) [mm]	other results
C=CC1C[N+]2(CC(=O)c3ccc([N+](=O)[O-])cc3)CCC1CC2[C@H](O)c1ccnc2ccc(OC)cc12.[Br-] (stereo not given in full)	50	25	50	50	50	50	0	0	0	0	50	50	50	25	50	25					
CN(C)[C@@H]1C(O)=C(C(N)=O)C(=O)[C@@]2(O)C(O)=C3C(=O)c4c(O)cccc4[C@@](C)(O)[C@H]3C[C@@H]12 [TETRACYCLINE]																	17	17	15	14	
C[C@H]1COc2c(N3CCN(C)CC3)c(F)cc3c(=O)c(C(=O)O)cn1c23.C[C@H]1COc2c(N3CCN(C)CC3)c(F)cc3c(=O)c(C(=O)O)cn1c23.O [LEVOFLOXACIN]																				32	
C=C[C@H]1C[N@@]2CC[C@H]1C[C@H]2[C@H](O)c1ccnc2ccc(OC)cc12 [QUININE]							0	0	0	0											
CC1(C)S[C@@H]2[C@H](NC(=O)[C@H](N)c3ccccc3)C(=O)N2[C@H]1C(=O)O [AMPICILLIN]	0.39 (≈ 1.12 µM)	0.39 (≈ 1.12 µM)											0.78 (≈ 2.23 µM)	0.39 (≈ 1.12 µM)	0.78 (≈ 2.23 µM)	0.39 (≈ 1.12 µM)				34	MBC (Escherichia coli): 100 µg/mL (≈ 286 µM); MIC (Escherichia coli): 50 µg/mL (≈ 143 µM)
C=CC1C[N+]2(CC(=O)c3ccc(Cl)cc3)CCC1CC2[C@H](O)c1ccnc2ccc(OC)cc12 (stereo not given in full)																					Activity (Staphylococcus aureus [1]): inactive; Activity (Staphylococcus aureus [2]): inactive; Activity (Staphylococcus aureus [7]): inactive; Activity (Staphylococcus aureus [8]): inactive
C=CC1C[N+]2(CC(=O)c3cccc4ccccc34)CCC1CC2[C@H](O)c1ccnc2ccc(OC)cc12.[Br-] (stereo not given in full)	6.25	3.13	1.56	0.78	1.56	0.39	9	17	0	55	1.56	0.39	3.13	1.56	3.13	3.13	25	23	26	26	MBC (Escherichia coli): 100 µg/mL; MIC (Escherichia coli): 50 µg/mL; Activity (Staphylococcus aureus [13]): inactive; Activity (Staphylococcus aureus [14]): Active; MIC (Pseudomonas aeruginosa): 100 µg/mL
C=CC1C[N+]2(CC(=O)c3ccc(Br)cc3)CCC1CC2[C@H](O)c1ccnc2ccc(OC)cc12.[Br-] (stereo not given in full)	6.25	3.13	12.5	6.25	6.25	3.13	0	7	0	25	6.25	3.13	6.25	3.13	6.25	6.25	22	22	23	24	MIC (Escherichia coli): 100 µg/mL; MIC (Pseudomonas aeruginosa): 100 µg/mL
